NF-kB expr up: activators of NF-kB expression in neurons, primary screen, cell-based, HTS; 190,000 tested, 1.6% active; human neuronal cells, NF-kB reporter expression; stronger effect = higher value; fold change at 12.5 µM; in the data active = fold change above about 3.3
APP 5'UTR act: activators of APP 5'UTR luciferase reporter, primary screen, SH-SY5Y cells. SH-SY5Y APP 5'UTR luciferase reporter, luminescence; zero percent = DMSO vehicle wells. activation, % at 2 µM. 190,000 tested, 1% active. AID 1276, 2008;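 active = activation above a set limit, based on mean plus 3 SD of controls, cut at about 140% in these data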
STAT1 activator: STAT1 signaling activators, primary screen, cell-based, HTS, luciferase reporter; 200,000 tested, 2.6% active; NIH 3T3 STAT1-luciferase reporter, IFN-gamma, luminescence; 100% = IFN-gamma alone, no compound; AID 932, 2007; activation (% of control), % at 5.5 µM;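 active = activation above the screen-wide mean activation plus 3 SD, cut at about 130% in these data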;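 also: raw ratio to IFN-gamma control signal so 100% means no change and 0% no light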
STAT3 activator: IL-6 driven STAT3 reporter potentiators, primary screen, U3A cells, luciferase, luminescence, MLSCN library. IL-6 STAT3-luciferase reporter; 100% = signal with IL-6 EC80 alone. activation (% of control), % at 5.6 µM. 190,000 tested, 0.91% active;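 active = activation above the screen-wide mean of compound activation plus 3 SD, cut at about 130% in these data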;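 also: 0% = background luminescence of wells with medium and substrate only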
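Material: human U3A cells carrying STAT3-luciferase construct. Measured by: reporter luminescence signal. Timing: compound 1 h, then IL-6 6 h at 37 °C.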
STAT3 inh: IL-6 driven STAT3 reporter inhibitors, primary screen, U3A cells, luciferase, luminescence, MLSCN library; inhibition, % at 5.5 µM; 190,000 tested, 0.89% active; AID 862, 2007; IL-6 STAT3-luciferase reporter; host cell line lacks STAT1;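 active = inhibition above the mean inhibition across all screened compounds plus 3 SD, cut at about 44% in these data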;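 also: 0% = DMSO only wells and 100% = 100 µM nifuroxazide control wells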
STAT1 inh: STAT1 signaling inhibitors, primary screen, cell-based, HTS, luciferase reporter. NIH 3T3 STAT1-luciferase reporter, IFN-gamma, luminescence. inhibition, % at 5.5 µM. 200,000 tested, 0.35% active. AID 920, 2007;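 active = inhibition above a set limit, the mean inhibition across all tested compounds plus 3 SD, cut at about 34% in these data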;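 also: 0% = IFN-gamma with DMSO and 100% = IFN-gamma with 300 µM nifuroxazide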
STAT1 act conf: STAT1 signaling activators, confirmation, cell-based, HTS, luciferase reporter. shares compounds with STAT1 activator. NIH 3T3 STAT1-luciferase reporter, IFN-gamma potentiation, luminescence; 100% = IFN-gamma EC80 alone, no compound. activation (% of control), % at 5.7 µM. 1,200 tested, 97% active;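 active = activation above a set limit carried over from the earlier primary STAT1 screen, cut at about 140% in these data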;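 also: simple ratio to median IFN-gamma plus DMSO wells so 0% means no light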
NFkB act STAT1ct: NF-kB reporter activators, TNF-alpha stimulated, counter-screen for STAT1 activator project, cell-based, HEK293T, luciferase luminescence; AID 1306, 2008; 100% = TNF-alpha with vehicle only; activation (% of control), % at 5.7 µM; shares compounds with STAT1 activator; 1,200 tested, 43% active;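 active = activation above the mean of solvent-only control wells plus 3 SD, set per campaign, cut at about 130% in these data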;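 also: TNF-alpha given at a submaximal dose yielding about 80% of full reporter signal; values are well signal over median control so 100% means no change and 0% no light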
STAT3 act 2: STAT3 reporter activation by STAT1 hits, confirmation, counter-screen for STAT1 activator project, U3A cells, luciferase, luminescence; shares compounds with STAT1 activator; IL-6; cells lack STAT1; 100 = IL-6 alone, no compound effect; activation (% of control), % at 5.7 µM; 1,200 tested, 46% active; AID 1316, 2008;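 active = activation above the solvent-only control well mean plus 3 SD, set per plate batch, cut at about 110% in these data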;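 also: 0% = no luminescence and 100% = median IL-6 plus DMSO wells; higher means more STAT3 reporter activation so hits are non-selective activators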
* hit, by the source's call; / = no result shown. Only some compounds are listed: those with a hit (about 4.9% of all), similar ones and a draw of the others.

SMILES	NF-kB expr up	APP 5'UTR act	STAT1 activator	STAT3 activator	STAT3 inh	STAT1 inh	STAT1 act conf	NFkB act STAT1ct	STAT3 act 2
CCOC(=O)C1(O)CC(C)=NN1C(=O)c1cccc(Cl)c1 (stereo unspecified)	1.1	-4	100	93	12	0	/	/	/
COc1cccc(C(=O)O/N=C(\N)c2ccncc2)c1OC	1.8	32	114	100	-1	-16	/	/	/
CC(C)Oc1ccc2c(=O)c(-c3ccccc3)coc2c1	9.5*	163*	156*	84	21	-62	219*	122	90
COc1cc(C2=NOC(C(=O)NCc3ccc(F)cc3)C2)cc(OC)c1OC (stereo unspecified)	2.5	-95	98	113	-13	2	/	/	/
Cc1nc(N)sc1N=Nc1ccc(Br)cc1	7.2*	122	158*	115	-17	-63	214*	162*	123*
COc1ccc(Nc2ncnc3c2oc2ccccc23)cc1	3.4*	117	163*	99	5	-69	204*	134*	104
CC(C)NC(=O)NC(=O)COc1ccc(Br)cc1Br	5.1*	203*	179*	83	20	-88	235*	123	101
Clc1ccc(-c2nc(Cc3ccccc3)no2)cc1	2.2	-9	107	97	9	-8	/	/	/
N/C(=N\OC(=O)COc1cc(Cl)c(Cl)cc1Cl)c1ccccn1	5.4*	161*	159*	99	8	-66	192*	143*	113*
Cc1ccc(-n2ncc3c(SCc4cccc(C)c4)ncnc32)cc1	1.2	36	104	100	-1	-5	/	/	/
CN1CCN(c2ccc(NC(=O)CSc3ccccc3)cc2F)CC1	1.1	175*	158*	106	-1	-63	183*	126	128*
Fc1cccc2sc(Nc3nc4cc5c(cc4s3)OCCO5)nc12	1.7	162*	170*	93	8	-78	249*	108	132*
Cc1ccc(-c2nc3cc(N)ccc3o2)c(C)c1	4.9*	42	154*	68	40	-59	233*	112	96
COc1ccc(/C=C/C(=O)N(C)C2CCCCC2)cc1Br	1.4	29	118	97	12	-20	/	/	/
Cc1nn(-c2ccccc2)c(N)c1N=Nc1ccccc1	6.8*	156*	176*	105	0	-84	198*	140*	141*
Cc1nc2c(N=Nc3ccccc3F)c(N)nn2c(N)c1C#N	0.77	-8	166*	117	-16	-71	146*	125	123*
CC(C)(C)/C(O)=C/c1nc2ccccc2[nH]c1=O	1.5	13	97	101	2	3	/	/	/
O=C(Nc1nc2ccccc2s1)C1CCCO1 (stereo unspecified)	2.6	49	151*	94	12	-56	166*	122	108
CCC(=O)NC(=S)Nc1ccc(NC(=S)NC(=O)c2ccc(C)cc2)cc1	1.1	9	93	95	9	6	/	/	/
CC(C)c1ccc(/C=N/NC(=O)c2cccc(Cl)c2)cc1	5.7*	71	184*	108	-4	-95	220*	137*	126*
Cn1cccc1C(=O)C(=O)Nc1ccc(F)c(F)c1	5.2*	139*	154*	94	10	-60	193*	133	107
CS(=O)(=O)N1N=C(c2ccc(Br)cc2)CC1c1ccc2c(c1)OCO2 (stereo unspecified)	5.5*	111	155*	114	-4	-61	203*	135*	125*
CCOC(=O)c1ccc(OS(=O)(=O)c2ccccc2)c(OC)c1	3.8*	114	174*	122	-25	-83	185*	141*	123*
O=C(Nc1cc([N+](=O)[O-])ccc1Cl)c1ccc2c(c1)OCO2	1.1	7	102	112	-9	-3	/	/	/
COc1cc(C(=O)N2CCC(n3c(C)nc4cc(F)ccc43)CC2)cc(OC)c1OC	1.1	-3	100	104	-1	0	/	/	/
SMILES	NF-kB expr up	APP 5'UTR act	STAT1 activator	STAT3 activator	STAT3 inh	STAT1 inh	STAT1 act conf	NFkB act STAT1ct	STAT3 act 2
Cc1nc2c(-c3ccccc3)c(C)nn2c(N)c1-c1ccccc1	2.2	199*	159*	94	10	-65	206*	141*	110
CCn1c(SCC(=O)N/N=C/c2ccc(O)c(OC)c2)nc2ccccc21	0.68	-12	92	105	-5	9	/	/	/
COc1ccc(Cn2c(/C=C/c3ccccc3)nc3ccccc32)cc1	6.1*	/	157*	120	-19	-64	196*	150*	130*
Cc1cccc(NC(=O)Nc2cc(C)cc(C)n2)c1	2.7	173*	169*	88	22	-74	193*	121	100
Cc1ccc2c(c1)N=C(c1ccc(F)cc1)CO2	2.8	86	164*	99	6	-70	195*	144*	111*
COc1ccc(/C(C)=N/NS(=O)(=O)c2ccccc2)c(OC)c1	0.99	15	102	111	-1	-4	/	/	/
O=C(N/N=C\c1ccco1)Nc1cccc(Cl)c1	3.3*	80	153*	102	-6	-60	172*	133*	106
Cc1cc(C)n(-c2nnc(NC34CC5CC(CC(C5)C3)C4)nn2)n1	2.5	134	162*	124	-25	-70	182*	145*	159*
CCOC(=O)C1(CCOc2ccccc2)CCN(Cc2cccc3nonc23)CC1	0.93	-2	92	102	-1	8	/	/	/
CC(=O)NCc1nc2ccccc2n1Cc1ccccc1C	1	0	95	100	5	6	/	/	/
O=C(Cc1ccc(Cl)cc1)c1c[nH]c(C(=O)NCCCN2CCOCC2)c1	0.99	-25	106	104	2	-8	/	/	/
Cc1ccc(Nc2ncnc3c2oc2ccccc23)cc1	5.4*	152*	171*	117	-11	-77	231*	155*	117*
